Assay outcomes (PubChem BioAssay)
Rows were chosen to be rich in hits. Some 3.4% of all compounds tested hit in one or more screens of this group.
Mdm2 ligase inh: MDM2-luciferase reporter signal enhancers, primary screen, MDM2 E3 ligase inhibitor project, cell-based, luminescence, 1536-well; cell-based MDM2 ubiquitination luciferase reporter, 2 h; 0 = plate control, 100 = twice control, blank-subtracted; E3 ubiquitin-protein ligase Mdm2 (Homo sapiens), Q00987; signal enhancement, % at 5 µM; hit rate 0.11% among 210,000;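 active means signal enhancement of 30% or more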;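 further: luminescence tracks abundance of the self-degrading MDM2-luciferase fusion protein; higher signal means inhibition of MDM2 E3 ligase activity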
Target sequence (Q00987 whole entry, looked up, the tested form may be a part): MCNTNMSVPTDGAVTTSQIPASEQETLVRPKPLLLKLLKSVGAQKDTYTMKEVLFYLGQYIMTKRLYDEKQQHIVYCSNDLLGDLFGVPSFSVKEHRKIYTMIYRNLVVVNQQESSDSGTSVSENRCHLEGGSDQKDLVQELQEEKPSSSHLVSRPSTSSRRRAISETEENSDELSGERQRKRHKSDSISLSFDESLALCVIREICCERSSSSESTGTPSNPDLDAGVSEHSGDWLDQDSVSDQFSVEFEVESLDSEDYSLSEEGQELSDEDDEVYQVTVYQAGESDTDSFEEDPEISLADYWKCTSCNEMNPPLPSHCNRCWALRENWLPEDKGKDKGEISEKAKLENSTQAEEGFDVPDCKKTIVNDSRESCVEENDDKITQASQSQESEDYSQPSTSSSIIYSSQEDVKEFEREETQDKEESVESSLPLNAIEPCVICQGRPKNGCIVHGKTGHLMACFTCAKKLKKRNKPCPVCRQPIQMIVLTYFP
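Timing – 2 h compound exposure at 37 °C · Assay system – mammalian cells stably expressing self-ubiquitinating, self-degrading MDM2 E3–luciferase fusion · Amount – 2000 cells seeded into each well · Measure – % luminescence enhancement versus blank-corrected plate control mean · Measured by – SteadyLite luminescence, 15 min reagent step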
ROMK primary: ROMK potassium channel modulators, primary screen, cell-based, thallium flux, MLSMR library. ATP-sensitive inward rectifier potassium channel 1 (Homo sapiens), P48048. Tet-inducible ROMK, thallium flux fluorescence; actives lie on both sides. B-score at 10 µM. hit rate 2% among 130,000;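 active means signal ratio slope over the read window, or its plate-corrected B-score, at least 3 SD from the plate mean, either direction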;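 further: B-score of the F/F0 ratio slope over 7 to 12 s after thallium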
KCC2 mod: KCC2 cotransporter modulators, thallium flux, primary screen, cell-based, HEK293 KCC2, FluoZin-2 fluorescence, MLSMR; hit rate 2.2% among 190,000; Solute carrier family 12 member 5 (Homo sapiens), Q9H2X9; B-score of Tl+ flux slope (higher = more flux/activation; lower = inhibition) at 10 µM; KCC2 cells, thallium flux FluoZin-2 fluorescence; AID 1456, 2008;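 active means thallium flux slope and its plate-corrected score both differing from the plate sample mean at a set confidence after two filtering rounds, in either direction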;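 further: slope of fluorescence scaled to starting intensity during 10 to 20 s after thallium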
PKD1 inh: inhibitors of human PKD1 kinase, biochemical, fluorescence polarization; Serine/threonine-protein kinase D1 (Homo sapiens), Q15139; PKD1 kinase fluorescence polarization assay; inhibition, % (test concentration not listed); hit rate 0.056% among 200,000; in the data active means inhibition above about 50%
DTT redox prof: compounds producing H2O2 with reducing agent – biochemical, NIH compound library profiling, artefact control for MLSCN library redox annotation, primary screen; hit rate 0.03% among 200,000; DTT-dependent redox cycling H2O2, phenol red/HRP absorbance; 100% = 100 µM peroxide control, 0% = buffer; activation, % at 10 µM;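 active means activation of at least 50% relative to the plate's high and low controls in the primary single-dose screen; inactive means activation below 50%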;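 further: compound incubated with DTT at 0.8 mM final as the reducing agent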
p97 inhibitor: inhibitors of human p97 ATPase, primary screen, biochemical | recombinant p97 ATPase, Kinase-Glo ATP luminescence, 3 h | AID 1481, 2009 | Transitional endoplasmic reticulum ATPase (Homo sapiens), P55072 | hit rate 0.42% among 220,000 | inhibition, % at 8 µM; in the data active means inhibition above about 15%;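 further: 0% = DMSO vehicle and 100% = wells lacking enzyme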
ROMK hit retest: ROMK channel modulator hit retest, confirmation, cell-based, thallium flux, duplicate, resupplied hits; shares compounds with ROMK primary; fluorescence ratio; active compounds read low; normalized thallium flux (F/F0 slope) at 10 µM; hit rate 54% among 3,000;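 active means Flux at 10 µM at least 3 SD below or above vehicle control mean in one or both replicates; inconclusive means no clear call, values can overlap the other calls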
The depositor's hits bear a star; u = inconclusive; x = no result shown.

SMILES	Mdm2 ligase inh	ROMK primary	KCC2 mod	PKD1 inh	DTT redox prof	p97 inhibitor	ROMK hit retest
COc1cccc(-c2nnc(SCC(=O)Nc3cc(C)ccc3OC)n2N)c1	-7.4	x	0.382	-2.9	0.8	2.8	u
O=C(CN1C(=O)NC2NC(=O)NC21)N/N=C/c1ccccc1O (stereo not given)	-9.8	1.25	0.209	-3.8	-1.7	5.1	x
CCc1nnc(NC(=O)C2CCC(CNc3c(N4CCCCC4)c(=O)c3=O)CC2)s1 (stereo not given)	-19.2	-11.9*	1.81	x	x	1.6	0.0862
Cc1nn(-c2ccccc2)c2nc(C(F)(F)F)[nH]c(=O)c12	-6.7	x	-0.468	-8.7	0.4	7.7	x
COc1cccc(C(=O)O/N=C(\C)c2cnccn2)c1	-24.0	-3.6*	-0.179	1.4	5.6	3.9	0.0635*
CC1(C)CC(NC(=S)NCc2ccco2)CC(C)(C)N1	x	-0.0443	-0.194	-1.4	-1.4	1.9	x
Cc1ccc(C)c(-n2c3nc(=O)[nH]c(=O)c-3cc3cc([N+](=O)[O-])ccc32)c1	3.6	x	-0.389	0.0	0.0	7.0	0.0427*
CCOC(=O)C1=C(Cc2ccc(F)cc2)C(=O)c2ccccc2C1=O	-2.2	-3.28*	-0.0655	4.2	0.2	1.9	0.0608*
CC(C)(C)c1ccc(C(=O)Nc2sc3c(c2C(=O)O)CCC3)cc1	-19.4	0.232	0.669	-3.2	0.2	-3.3	0.0745
C(=N\Nc1nc(N2CCCC2)nc(N2CCCC2)n1)/c1cccnc1	-5.7	x	0.111	-2.6	0.5	3.8	x
CCOc1cc(/C=N/NC(=O)NN(C)c2ncc(C(F)(F)F)cc2Cl)ccc1O	-5.5	0.635	-0.45	-0.1	-1.8	4.5	x
Cn1c(=O)c2c(nc(N3CCNCC3)n2Cc2ccccc2Cl)n(C)c1=O	8.1	1.6*	1.29	-3.5	-1.3	6.5	0.0795
C=C(C)COc1ccc(-c2[nH]ncc2-c2ccc(OC)c(OC)c2)c(O)c1	2.4	3.76*	0.138	-8.8	3.1	2.4	0.0882
CCCC(C(=O)NC1CCCC1)N(C(=O)Cn1nnc(-c2ccc(C)o2)n1)C1CCCC1 (stereo not given)	-15.5	-1.53	-0.477	-8.5	0.0	0.6	x
O=C(CN1C(=O)c2ccccc2C1=O)N1CCN(c2ccccc2)CC1	-12.1	0.688	0.0983	4.0	1.6	-3.8	x
C/C(CC(=O)NC1CCCC1)=N\NC(=O)Cc1cccs1	-11.5	x	x	-0.9	3.1	4.7	x
CC1CC(NC(=O)CCn2c(=O)oc3ccccc32)CC(C)(C)C1 (stereo not given)	-12.9	x	0.498	-5.2	-1.9	-0.3	x
CCN1C(=O)/C(=C/C=C2/CCCN2C)OC1=S	5.2	-4.89*	-0.75	-5.2	-0.5	4.3	0.0639*
O=C(NCc1nnc(SCC(=O)N2CCC(Cc3ccccc3)CC2)o1)c1ccccc1F	-16.3	x	-2.24	-8.6	0.0	-1.0	x
CC(C)CCN1CCN(Cc2cccc(-n3cccn3)c2)CC1CCO (stereo not given)	1.8	x	-0.815	-6.1	-0.7	-1.7	x
COc1ccc(N2C(=O)CSC23C(=O)Nc2ccccc23)cc1OC (stereo not given)	-6.4	x	-0.276	-4.1	1.8	5.9	0.0819
Cc1ccc(NC(=O)C2CCN(S(=O)(=O)c3c(C)noc3/C=C/c3ccco3)CC2)nc1	-6.9	-0.497	0.549	-7.0	0.4	-4.2	x
Cc1cc2c(OCC(O)CN3CCCC3)cccc2[nH]1 (stereo not given)	-100.0	-0.262	1.42	-4.2	-1.2	-4.7	x
O=C(Cc1sc(-c2ccccc2Cl)nc1-c1ccccc1)Nc1ccccc1	x	1.64	x	-0.7	0.3	4.3	x
CC(C)=NNc1nc2c(c(=O)[nH]c(=O)n2C)n1CCc1ccccc1	-12.4	-1.67*	x	-5.8	8.5	3.1	0.0732
SMILES	Mdm2 ligase inh	ROMK primary	KCC2 mod	PKD1 inh	DTT redox prof	p97 inhibitor	ROMK hit retest
CCOC(=O)C1C2C=CC3(CN(CCc4ccccc4)C(=O)C13)O2 (stereo not given)	-20.5	1.14	0.00426	-4.7	1.1	0.3	x
N#CC1=C(N)SC(N)=C(C#N)C1c1ccc(C(F)(F)F)cc1	9.7	-3.55*	0.93	-5.7	0.8	-3.1	0.0454*
c1ccc(-c2nc3nonc3nc2-c2ccccc2)cc1	-8.2	-4.18*	0.0979	4.1	1.3	2.6	0.0626*
CCOC(=O)c1nn(-c2ccccc2C)c2nc(CC(C)C)c(C#N)c(=O)n12	x	x	x	0.1	-2.5	-0.9	x
Fc1ccc(-c2n[nH]c(=S)n2-c2ccc3c(c2)OCCO3)cc1	-1.6	0.652	0.753	-1.9	0.1	3.7	x
COc1ccccc1C1CC(c2ccc(Cl)cc2)Nc2ncnn21 (stereo not given)	-12.8	x	x	0.7	-0.2	1.7	x
COCC(=O)O[C@]1(CCN(C)CCCc2nc3ccccc3[nH]2)CCc2cc(F)ccc2[C@@H]1C(C)C	-1.2	x	1.25	x	x	x	0.0606*
CCOC(=O)N1CCN(C(=O)C2CCCN(S(=O)(=O)c3cccnc3)C2)CC1 (stereo not given)	-17.1	x	x	3.6	-2.0	-3.4	0.0779
O=c1cc2c(nn1Cc1cccc([N+](=O)[O-])c1)-c1ccccc1CC2	5.7	-8.35*	-0.346	5.9	-1.9	-1.4	0.053*
NC(=O)C(c1ccc(Cl)cc1)c1ccc(Sc2ccccc2)nn1 (stereo not given)	-13.6	1.1	0.29	-10.6	0.2	-2.0	x
O=C(c1ccco1)N1CCN(S(=O)(=O)c2ccc(Oc3ccccc3)cc2)CC1	-14.8	x	x	-8.2	0.8	-10.4	0.0674*
COc1ccc(OCCCC(=O)Nc2ccc(N3CCOCC3)cc2)cc1	-6.4	-0.296	x	-0.1	-0.2	2.2	x
Cc1ccc(C)c(-n2c3nc(=O)n(C)c(=O)c-3cc3ccccc32)c1	-8.6	0.339	-0.15	x	x	-0.5	x
CCOc1ccc2[nH]c(=O)c(CN(CCO)C(c3nnnn3C3CCCCC3)C(C)C)cc2c1 (stereo not given)	-3.9	-2.42*	0.892	-4.1	-0.2	3.2	0.0595*
COc1ccc(S(=O)NC2CCCCC2)c(OC)c1C (stereo not given)	-9.7	x	-0.125	-0.4	-1.4	1.8	0.0748
COc1ccc(Cn2c(O)c(/C=N/NC(=O)c3cccnc3)c3ccccc3c2=O)cc1	-1.7	-5.5*	-2.28	-8.5	0.3	8.1	0.0316*
Cc1ccc(C2CC(c3cccs3)=NN2C(=O)c2ccco2)o1 (stereo not given)	-4.9	-5.54*	-0.471	2.2	-0.1	0.4	u
